TRPC6 inh: mouse TRPC6 channel inhibitors, primary screen, cell-based, HEK293, membrane potential dye; ACh-evoked depolarization; stronger effect = lower value; hit rate 1.1% among 310,000; AID 2553, 2010; Short transient receptor potential channel 6 (Mus musculus), Q61143; B-score at 10 µM;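 active means B-score under library mean minus 3 SD, initial fluorescence not abnormally high, positive integrated signal ratio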;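 further: B-score derived from integrated fluorescence ratio over the kinetic read; more negative B-score means stronger inhibition of depolarization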
TRPC4 agonist: activators of mouse TRPC4 channel, primary screen, Fluo4 calcium, HEK293 TRPC4beta/mu-opioid cells. Short transient receptor potential channel 4 (Mus musculus), Q9QUQ5. Fluo4 calcium fluorescence; stronger effect = higher value. B-score at 10 µM. hit rate 0.49% among 310,000. AID 2237, 2010;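 active means B-score above 5 SD of library B-scores, and initial fluorescence ratio not above library mean plus 5 SD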;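 further: positive B-score marks a calcium rise read as TRPC4 activation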
Target sequence (Q9QUQ5 whole entry, looked up): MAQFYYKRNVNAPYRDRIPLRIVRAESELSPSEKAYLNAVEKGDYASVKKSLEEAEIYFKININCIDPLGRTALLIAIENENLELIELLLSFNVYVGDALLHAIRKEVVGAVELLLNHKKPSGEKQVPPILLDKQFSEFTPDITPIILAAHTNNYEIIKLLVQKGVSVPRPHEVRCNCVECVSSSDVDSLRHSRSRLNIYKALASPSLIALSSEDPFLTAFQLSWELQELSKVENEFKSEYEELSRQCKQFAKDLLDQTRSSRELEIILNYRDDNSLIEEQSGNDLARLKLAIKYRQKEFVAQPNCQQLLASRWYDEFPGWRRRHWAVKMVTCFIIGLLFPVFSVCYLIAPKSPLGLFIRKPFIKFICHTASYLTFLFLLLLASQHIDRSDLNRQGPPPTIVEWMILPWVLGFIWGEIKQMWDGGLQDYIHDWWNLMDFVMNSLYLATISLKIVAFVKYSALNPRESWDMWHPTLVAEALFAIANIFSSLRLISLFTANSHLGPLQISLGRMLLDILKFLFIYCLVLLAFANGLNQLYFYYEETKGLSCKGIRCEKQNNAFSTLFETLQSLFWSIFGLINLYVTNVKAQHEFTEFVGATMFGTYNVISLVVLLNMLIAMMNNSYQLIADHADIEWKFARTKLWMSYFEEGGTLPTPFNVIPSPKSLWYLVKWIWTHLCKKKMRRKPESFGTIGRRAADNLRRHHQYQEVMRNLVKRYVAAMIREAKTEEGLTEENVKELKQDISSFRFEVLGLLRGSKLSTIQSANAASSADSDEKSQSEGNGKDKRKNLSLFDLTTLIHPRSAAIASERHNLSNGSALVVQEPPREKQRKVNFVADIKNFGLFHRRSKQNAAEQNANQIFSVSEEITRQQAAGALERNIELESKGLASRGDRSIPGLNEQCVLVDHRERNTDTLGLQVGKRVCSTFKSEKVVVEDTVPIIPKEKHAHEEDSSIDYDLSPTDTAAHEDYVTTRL
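System – HEK293 cells stably co-expressing mouse TRPC4beta and mu-opioid receptor · Signal – Fluo4 calcium-sensitive dye fluorescence, kinetic, 1 Hz baseline · Benchmarks – buffer (low) and maximal DAMGO (high) · Read-out – B score of integrated fluorescence ratio per well · Incubation – dye loading 45 min room temperature, 110 s kinetic read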
TRPC4 PAM: positive allosteric modulators of TRPC4, primary screen, cell-based, mouse TRPC4beta, HEK293 mu-opioid, Fluo-4 calcium | Short transient receptor potential channel 4 (Mus musculus), Q9QUQ5 | DAMGO EC20, Fluo-4 Ca2+ flux; stronger effect = higher value | B-score at 10 µM | hit rate 0.42% among 310,000;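 active means B-score of calcium response area above 5 SD of library B-scores, with initial fluorescence ratio within 5 SD of library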
TRPC6 activator: mouse TRPC6 channel activators, primary screen, cell-based, HEK293, membrane potential dye | HEK293-TRPC6 membrane potential dye fluorescence; stronger effect = higher value | hit rate 0.13% among 310,000 | Short transient receptor potential channel 6 (Mus musculus), Q61143 | B-score at 10 µM;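 active means B-score of the integrated fluorescence ratio above library mean plus 3 SD, and starting fluorescence ratio within library mean plus 5 SD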;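 further: higher score means more depolarization so channel activation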
TRPC4 block: inhibitors of mouse TRPC4 channel, primary screen, Fluo4 calcium, HEK293 TRPC4beta/mu-opioid cells; B-score at 10 µM; AID 2247, 2010; DAMGO-evoked Fluo4 calcium flux; stronger effect = lower value; Short transient receptor potential channel 4 (Mus musculus), Q9QUQ5; hit rate 0.39% among 300,000;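 active means B-score over 3 SD under the library average, no early fluorescence shift, positive overall ratio signal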
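Assay system: HEK293 cells with stable TRPC4beta plus mu-opioid receptor expression. Dosing: single dose. Measured by: Fluo4 Ca2+ flux fluorescence. Also added: DAMGO in two steps, submaximal then maximal. Read-out: B score from integrated Fluo4 fluorescence ratio.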
TRPC4 sel inh 2: mouse TRPC4 off-target activity of TRPC6 inhibitors, second screen | shares compounds with TRPC6 inh | HEK293 TRPC4/MOR, membrane potential dye fluorescence; channel activated by saturating DAMGO dose | inhibition, % at 10 µM | hit rate 42% among 920;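 active means compounds whose fluorescence signal differed from control wells by over 3 SD, either direction, in both duplicate plates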
TRPC4 spec: mouse TRPC4 modulation by TRPC6 hits, confirmation, selectivity assay for TRPC6 inhibitor project, cell-based, HEK293 TRPC4/mu-opioid, membrane potential dye; hit rate 61% among 920; membrane potential fluorescence; activity change, negative = inhibition, % at 10 µM; shares compounds with TRPC6 inh;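 active means rise or fall in signal beyond 3 SD of buffer-only wells in both replicate plates, either sign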;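 further: integrated kinetic ratio of fluorescence range over baseline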
HEK293 MPD ctr 2-1: nonspecific membrane potential effects, parental HEK293, confirmation, counter-screen for TRPC6 inhibitor project, cell-based, second counter screen | shares compounds with TRPC6 inh | parental HEK293 membrane potential dye fluorescence; maximal acetylcholine challenge after compound addition | signal change vs control, % at 10 µM | hit rate 31% among 920 | AID 2779, 2010;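 active means membrane potential signal moving either way by over 3 SD of the maximum-effect control, in both duplicate plates, meaning non-specific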
HEK293 MPD ctr-1: membrane potential modulation in parental HEK293, confirmation, counter-screen for TRPC6 inhibitor project, cell-based; shares compounds with TRPC6 inh; parental HEK293 membrane potential dye fluorescence; membrane potential signal change, % at 10 µM; hit rate 60% among 920;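 active means membrane potential signal shifting up or down by more than 3 SD of buffer-only wells, on both duplicate plates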
HEK293 MPD ctr-2: parental HEK293 membrane potential modulation, confirmation, counter-screen for TRPC6 modulator project, cell-based | shares compounds with TRPC6 inh | membrane potential signal change, % at 10 µM | AID 488924, 2010 | membrane potential dye fluorescence | hit rate 51% among 2,400;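 active means membrane potential signal moves up or down beyond 5 SD from buffer-only wells, on both duplicate plates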
HEK293 MPD ctr 2-2: second check of TRPC6 modulator effects in parental HEK293 cells; shares compounds with TRPC6 inh; membrane potential dye fluorescence; after compound, maximal acetylcholine stimulation; hit rate 14% among 2,400; inhibition, % at 10 µM;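 active means membrane potential signal drops by more than 5 SD from the mean control signal, in both duplicate plates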
TRPC4 ctr mod: TRPC4 modulation by TRPC6 hit compounds, confirmation, selectivity assay for TRPC6 modulator project, cell-based, HEK293 TRPC4/mu-opioid, membrane potential dye, mouse; hit rate 69% among 2,400; membrane potential fluorescence; shares compounds with TRPC6 inh; percent change from control (negative = decrease, positive = increase), % at 10 µM;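 active means membrane potential signal moved up or down beyond 5 SD of buffer control wells, in both duplicate plates, actives on both sides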
TRPC4 ctr inh 2: second check of whether TRPC6 modulators also affect mouse TRPC4. shares compounds with TRPC6 inh. HEK293 TRPC4/mu-opioid, membrane potential dye fluorescence; stimulated with maximal-effect DAMGO. inhibition, % at 10 µM. hit rate 55% among 2,400. AID 488928;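 active means drop in membrane potential signal beyond 5 SD of the control wells in both duplicate plates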;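 further: TRPC4 counter screen for TRPC6 hits run under conditions tuned for TRPC6 not TRPC4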
TRPC6 block conf: mouse TRPC6 channel inhibitors, confirmation, HEK293 cells, membrane potential dye, duplicate; shares compounds with TRPC6 inh; ACh-evoked depolarization; inhibition, % at 10 µM; hit rate 43% among 3,300; AID 488960, 2010;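 active means fluorescence ratio falls more than 5 SD below the full-stimulation control mean, in both duplicate runs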;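 further: integrated fluorescence ratio of peak minus minimum over baseline after agonist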
TRPC6 act confirm: mouse TRPC6 channel activators, confirmation, HEK293 cells, membrane potential dye, duplicate; shares compounds with TRPC6 inh; HEK293-TRPC6 membrane potential dye fluorescence, FDSS; activation, % at 10 µM; hit rate 11% among 2,800; AID 488961, 2010;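 active means ratio signal rise beyond 5 SD above unstimulated control wells' mean, seen in both duplicate runs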
Of the large screens only hits and unclear results are named; the others gave an inactive call (follow-up assays come after a bar, where shown). Most compounds without a hit are left out; they make up all but 2.3% or so of the library.

CCCCP(=O)(O)CCC(=O)O	none
C=CCN(c1ccc(C(=O)N(CC)CC)cc1)S(C)(=O)=O	TRPC6 inh -5.57 | HEK293 MPD ctr-2 inactive | HEK293 MPD ctr 2-2 inactive | TRPC4 ctr mod inactive | TRPC4 ctr inh 2 inactive | TRPC6 block conf inactive | TRPC6 act confirm inactive
CCOc1ccc(N2C(=O)/C(=C\c3cccs3)C(=O)NC2=S)cc1	none
O=[N+]([O-])c1ccc(N2CCCC2)cc1N/N=C1\CN2CCC1CC2	TRPC6 inh -5.2 | HEK293 MPD ctr-2 -247.5% | HEK293 MPD ctr 2-2 74.0% | TRPC4 ctr mod -41.0% | TRPC4 ctr inh 2 85.5% | TRPC6 block conf 88.5% | TRPC6 act confirm inactive
CN1CCN(CC#CCOc2ccc(Cl)cc2)CC1	none
COc1ccc(C(CNC(=O)c2ccc3c(c2)CCC3)N(C)C)cc1 (stereo not given)	TRPC4 agonist 209
Clc1ccc(OCC#CCN2CCCC2)cc1	TRPC4 PAM 24
COc1cc(OC)c(OC)cc1CNCCc1ccc(OC)c(OC)c1	none
CCOC(=O)c1ccc(-[n+]2c(-c3ccccc3)cc(-c3ccccc3)cc2-c2ccccc2)cc1	none
O=C1CN=C(c2cc([N+](=O)[O-])ccc2Cl)c2cc([N+](=O)[O-])ccc2N1	none
CCCN1CCC[C@@H]2Cc3nc(N)ncc3C[C@H]21	TRPC4 PAM 11
C[N+]1(C)C2CCC1CC(OC(=O)C(CO)c1ccccc1)C2 (stereo not given)	TRPC6 inh -8.5 | TRPC4 sel inh 2 inactive | TRPC4 spec inactive | HEK293 MPD ctr 2-1 -32% | HEK293 MPD ctr-1 inactive | TRPC6 block conf 102% | TRPC6 act confirm inactive
O=C(NCCCn1ccnc1)C(Cl)(Cl)Cl	none
CN(C)c1ccc(-[n+]2c(-c3ccccc3)cc(-c3ccccc3)cc2-c2ccccc2)cc1	TRPC4 PAM 11
Cc1ccc(OCC(=O)N2CCCC(N3CCN(c4ccc(F)cc4)CC3)C2)cc1 (stereo not given)	none
COc1ccc(CNCCc2ccc(Cl)cc2)c(OC)c1OC	TRPC4 agonist 62
CC(=O)NC1CC2CCC(C1)N2 (stereo not given)	none
C#CCN(C)[C@H](C)Cc1ccccc1	none
CCCCn1c(C)c(C(=O)OCC)c2c(CN3CCOCC3)c(O)ccc21	TRPC6 inh -5.26 | HEK293 MPD ctr-2 -88.5% | HEK293 MPD ctr 2-2 inactive | TRPC4 ctr mod -12.5% | TRPC4 ctr inh 2 66.5% | TRPC6 block conf 62.5% | TRPC6 act confirm inactive
COc1ccc(CC2c3cc(OC)c(OC)cc3CCN2C)cc1OC (stereo not given)	none
COc1ccc(C[C@@H]2c3cc(O)c(OC)cc3CCN2C)cc1O	TRPC4 PAM 17
O=P(C(Cl)Cl)(N1CCOCC1)N1CCOCC1	none
CC[N+]12CCC(CC1)C(C(O)(c1ccccc1)c1ccccc1)C2 (stereo not given)	TRPC6 inh -6.02 | HEK293 MPD ctr-2 inactive | HEK293 MPD ctr 2-2 inactive | TRPC4 ctr mod inactive | TRPC4 ctr inh 2 inactive | TRPC6 block conf 81.5% | TRPC6 act confirm inactive
C=CCn1c(O)c(C(C)=NCCC2=CCCCC2)c(=O)[nH]c1=O	none
CCOC(=O)c1cccc(-[n+]2c(-c3ccccc3)cc(-c3ccccc3)cc2-c2ccccc2)c1	none
Cc1ccc(Oc2cc(NN3CCCCC3)c([N+](=O)[O-])cc2[N+](=O)[O-])c([N+](=O)[O-])c1	none
COc1cc2c(cc1OC)-c1c(OC)c(OC)c(OC)c3ccnc(c13)C2=O	TRPC6 inh -7.04 | HEK293 MPD ctr-2 -141.5% | HEK293 MPD ctr 2-2 inactive | TRPC4 ctr mod -29.0% | TRPC4 ctr inh 2 73.5% | TRPC6 block conf 56.5% | TRPC6 act confirm inactive
CCOC(=O)c1c(C)n(Cc2ccc(F)cc2)c2ccc(O)cc12	none
NCCNc1ccc([N+](=O)[O-])c2cccnc12	TRPC6 inh -5.25, TRPC4 agonist 70, TRPC4 PAM 10 | HEK293 MPD ctr-2 -231.5% | HEK293 MPD ctr 2-2 inactive | TRPC4 ctr mod -31.0% | TRPC4 ctr inh 2 50.5% | TRPC6 block conf 43.0% | TRPC6 act confirm inactive
COc1ccc(CN2CCN(C(=O)Cc3ccccc3)CC2)cc1Br	none
Clc1cccc(N2CCNCC2)c1Cl	TRPC6 inh -8.96 | TRPC4 sel inh 2 72.5% | TRPC4 spec -0.4% | HEK293 MPD ctr 2-1 inactive | HEK293 MPD ctr-1 1.9% | TRPC6 block conf 55.5% | TRPC6 act confirm inactive
COc1ccc(OCCOc2cccc(C=C3C(=O)NC(=O)NC3=O)c2)cc1	none
OCC[n+]1c2ccccc2nc2ccc(N3CCOCC3)cc21	TRPC6 inh -10 | HEK293 MPD ctr-2 -273.5% | HEK293 MPD ctr 2-2 104.0% | TRPC4 ctr mod -47.0% | TRPC4 ctr inh 2 72.0% | TRPC6 block conf 82.0% | TRPC6 act confirm inactive
CNc1cc(N2CCN(C)CC2)ccc1[N+](=O)[O-]	none
CCC(CO)(C(=O)OC1C[N+]2(C)CCC1CC2)c1ccccc1 (stereo not given)	TRPC6 inh -11.5 | TRPC4 sel inh 2 inactive | TRPC4 spec inactive | HEK293 MPD ctr 2-1 -30.5% | HEK293 MPD ctr-1 inactive | TRPC6 block conf 97.2% | TRPC6 act confirm inactive
